Calls of active or inactive are those of the source. No cut-off for these calls is given here.
Experiments:
[1] = target: T1, Alpha-1A adrenergic receptor (Homo sapiens, UniProt P35348); assay: Displacement of [125I]BE-2254 from human adrenergic alpha1A receptor expressed in HEK293 cells; format: cell-based
T1 sequence (P35348 whole entry): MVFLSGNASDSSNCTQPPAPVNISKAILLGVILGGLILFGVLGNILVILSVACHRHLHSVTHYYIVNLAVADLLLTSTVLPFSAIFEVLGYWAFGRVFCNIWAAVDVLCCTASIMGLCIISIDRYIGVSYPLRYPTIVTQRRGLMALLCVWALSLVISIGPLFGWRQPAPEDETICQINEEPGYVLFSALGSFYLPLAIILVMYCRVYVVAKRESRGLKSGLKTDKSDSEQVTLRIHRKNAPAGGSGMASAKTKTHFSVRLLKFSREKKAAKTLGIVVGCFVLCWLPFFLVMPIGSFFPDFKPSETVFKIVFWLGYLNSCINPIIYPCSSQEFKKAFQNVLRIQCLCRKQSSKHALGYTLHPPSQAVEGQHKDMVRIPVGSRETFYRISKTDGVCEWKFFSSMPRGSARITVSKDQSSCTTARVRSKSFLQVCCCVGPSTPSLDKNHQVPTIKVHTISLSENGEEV
Method in brief: (§1)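 Membranes came from HEK293 cells stably expressing human α1A-, α1B- or α1D-AR, selected with geneticin. Cells were washed in PBS pH 7.6, homogenized, and spun at 30,000 × g for 10 min. The radioligand was [125I]BE 2254. Affinities are pKi, given as mean ± SE of three experiments run in duplicate.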

[2] = target: T2, Alpha-1D adrenergic receptor (Homo sapiens, UniProt P25100); assay: Displacement of [125I]BE-2254 from human adrenergic Alpha-1D receptor expressed in HEK293 cells; format: cell-based; method in brief: as §1
T2 sequence (P25100 whole entry): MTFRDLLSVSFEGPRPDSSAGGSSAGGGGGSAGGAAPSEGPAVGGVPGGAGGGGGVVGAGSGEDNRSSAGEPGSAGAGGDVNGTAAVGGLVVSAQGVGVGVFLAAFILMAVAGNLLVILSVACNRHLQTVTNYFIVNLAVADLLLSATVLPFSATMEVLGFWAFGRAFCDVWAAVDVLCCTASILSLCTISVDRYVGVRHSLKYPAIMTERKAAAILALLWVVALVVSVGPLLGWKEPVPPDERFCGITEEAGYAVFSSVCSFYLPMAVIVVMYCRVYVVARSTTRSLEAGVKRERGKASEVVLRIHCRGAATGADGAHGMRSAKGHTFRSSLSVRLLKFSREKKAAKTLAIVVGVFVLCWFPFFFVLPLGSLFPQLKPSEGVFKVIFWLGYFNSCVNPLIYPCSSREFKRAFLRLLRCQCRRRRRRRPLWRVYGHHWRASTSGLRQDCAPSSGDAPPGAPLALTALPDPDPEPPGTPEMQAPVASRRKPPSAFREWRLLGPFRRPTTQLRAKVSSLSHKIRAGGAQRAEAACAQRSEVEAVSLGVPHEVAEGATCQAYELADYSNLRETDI

[3] = target: T3, Alpha-1B adrenergic receptor (Homo sapiens, UniProt P35368); assay: Displacement of [125I]BE-2254 from human adrenergic Alpha-1B receptor expressed in HEK293 cells; format: cell-based; method in brief: as §1
T3 sequence (P35368 whole entry): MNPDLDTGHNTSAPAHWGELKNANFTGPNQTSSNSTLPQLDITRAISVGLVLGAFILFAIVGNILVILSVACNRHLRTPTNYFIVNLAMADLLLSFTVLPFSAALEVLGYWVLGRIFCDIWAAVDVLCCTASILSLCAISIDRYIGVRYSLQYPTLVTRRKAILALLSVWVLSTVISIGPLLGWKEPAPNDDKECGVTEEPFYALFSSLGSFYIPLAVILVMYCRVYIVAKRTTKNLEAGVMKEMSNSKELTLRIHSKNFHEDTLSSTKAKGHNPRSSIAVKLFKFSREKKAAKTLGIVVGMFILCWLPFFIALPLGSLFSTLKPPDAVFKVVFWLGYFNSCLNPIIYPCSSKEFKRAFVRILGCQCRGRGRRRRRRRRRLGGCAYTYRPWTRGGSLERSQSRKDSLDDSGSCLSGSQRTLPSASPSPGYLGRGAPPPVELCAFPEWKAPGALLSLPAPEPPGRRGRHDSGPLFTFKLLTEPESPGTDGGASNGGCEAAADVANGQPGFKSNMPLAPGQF

[4] = target: T2, Alpha-1D adrenergic receptor; assay: Antagonist activity against human cloned adrenergic Alpha-1D receptor expressed in HEK293 cells assessed as inhibition of norepinephrine-induced [3H]inositol phosphate hydrolysis by scintillation counting; format: functional, cell-based
Method in brief: (§2)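 HEK293 cells stably transfected with human α1A-, α1B- or α1D-AR cDNA were prelabelled with myo-[3H]inositol, then given Krebs Ringer bicarbonate buffer with LiCl. Cells were incubated 60 min with or without NE and graded compound concentrations. The reaction was stopped with 20 mM formic acid. [3H]InsPs were isolated by anion exchange and counted by scintillation. Values (±SE) came from concentration-response inhibition curves.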

[5] = target: T4, Alpha-1B adrenergic receptor (Homo sapiens) (UniProt P35368); assay: Antagonist activity at human adrenergic Alpha-1B receptor expressed in HEK293 cells assessed as [3H]inositol phosphate formation at 10 uM by scintillation counting; format: functional, cell-based
T4 sequence (whole entry): T3 sequence (P35368 whole entry)
Method in brief: (§3)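 Stably transfected HEK293 cells expressing human α1A-, α1B- or α1D-AR were labelled with myo-[3H]inositol and moved to Krebs Ringer bicarbonate buffer containing LiCl. They were incubated 60 min with or without NE, in the presence or absence of test compound. After a formic acid stop and sonication, [3H]InsPs were separated by anion-exchange chromatography and counted by scintillation.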

[6] = target: T5, Alpha-1D adrenergic receptor (Homo sapiens) (UniProt P25100); assay: Antagonist activity at human adrenergic Alpha-1D receptor expressed in HEK293 cells assessed as [3H]inositol phosphate formation at 10 uM by scintillation counting; format: functional, cell-based; method in brief: as §3
T5 sequence (whole entry): T2 sequence (P25100 whole entry)

[7] = target: T3, Alpha-1B adrenergic receptor; assay: Antagonist activity against human cloned adrenergic Alpha-1B receptor expressed in HEK293 cells assessed as inhibition of norepinephrine-induced [3H]inositol phosphate hydrolysis by scintillation counting; format: functional, cell-based; method in brief: as §2
[8] = target: T6, Alpha-1A adrenergic receptor (Homo sapiens) (UniProt P35348); assay: Antagonist activity at human adrenergic alpha1A receptor expressed in HEK293 cells assessed as [3H]inositol phosphate formation at 10 uM by scintillation counting; format: functional, cell-based; method in brief: as §3
T6 sequence (whole entry): T1 sequence (P35348 whole entry)

[9] = target: T1, Alpha-1A adrenergic receptor; assay: Antagonist activity at human adrenergic alpha1A receptor expressed in HEK293 cells assessed as inhibition of norepinephrine-induced [3H]inositol phosphate hydrolysis by scintillation counting; format: functional, cell-based; method in brief: as §2
[10] = target: T3, Alpha-1B adrenergic receptor; assay: Binding affinity to adrenergic Alpha-1B receptor
Method in brief: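 Human α1B-adrenoceptor stably expressed in HEK293 cells, transfected with a pRSVICAT vector and selected with geneticin. Membranes were prepared by scraping cells, homogenizing them and centrifuging at 30,000 × g for 10 min. Values are pKi, mean ± SE of three experiments run in duplicate.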

| Compound | Ki [1] [nM] | Ki [2] [nM] | Ki [3] [nM] | further results |
| --- | --- | --- | --- | --- |
| COc1ccccc1N1CCN(CCN2C(=O)CC(c3ccccc3)CC2=O)CC1 | 3470 | 1320 | 7410 | – |
| COc1ccc(Cl)cc1N1CCN(CCCCN2C(=O)CC(C)(c3ccccc3)CC2=O)CC1 | 95.5 | 77.6 | 151 | – |
| COc1ccccc1N1CCN(CCN2C(=O)CC3(CCc4ccccc43)CC2=O)CC1 | 3390 | 912 | 5010 | – |
| COc1ccccc1N1CCN(CCCCCN2C(=O)CC(c3ccccc3)CC2=O)CC1 | 21.9 | 30.9 | 97.7 | – |
| CC(C)(C)c1ccc(N2CCN(CCn3c(=O)[nH]c4c([nH]c5ccccc54)c3=O)CC2)cc1 | – | – | – | pKi ([2]; hek293): 7.7 |
| COc1ccccc1N1CCN(CCCN2C(=O)CC(C)(c3ccccc3)CC2=O)CC1 | 10.2 | 51.3 | 129 | – |
| COc1ccccc1N1CCN(CCCCN2C(=O)CC(c3ccccc3)CC2=O)CC1 | 1.82 | 15.8 | 24 | Ki [4]: 2 nM; Activity [5]: inactive; Activity [6]: inactive; Ki [7]: 3.98 nM; Activity [8]: inactive; Ki [9]: 2.51 nM |
| COc1ccccc1N1CCN(CCCCN2C(=O)CC(C)(c3ccccc3)CC2=O)CC1 | 22.4 | 14.5 | 56.2 | Ki [4]: 0.501 nM; Activity [5]: inactive; Activity [6]: inactive; Ki [7]: 7.94 nM; Activity [8]: inactive; Ki [9]: 31.6 nM |
| COc1ccccc1N1CCN(CCCN2C(=O)CC(c3ccc([N+](=O)[O-])cc3)CC2=O)CC1 | 14.1 | 67.6 | 129 | – |
| COc1ccccc1N1CCN(CCCCN2C(=O)CC(c3ccc([N+](=O)[O-])cc3)CC2=O)CC1 | 20.9 | 53.7 | 209 | – |
| COc1ccccc1N1CCN(CCCN2C(=O)CC(c3ccccc3)CC2=O)CC1 | 46.8 | 45.7 | 112 | – |
| COc1ccccc1N1CCN(CCCN2C(=O)CC(c3ccc(Cl)cc3)CC2=O)CC1 | 28.2 | 69.2 | 126 | – |
| COc1ccc(Cl)cc1N1CCN(CCCN2C(=O)CC(c3ccccc3)CC2=O)CC1 | 191 | 389 | 331 | – |
| COc1ccccc1N1CCN(CCN2C(=O)CC3(CCCC3)CC2=O)CC1 | – | – | – | Ki [10]: 50.1 nM |
| O=C1CC(c2ccccc2)CC(=O)N1CCCN1CCN(c2ccccc2Cl)CC1 | 47.9 | 43.7 | 112 | – |
| O=C1CC(c2ccc(Cl)cc2)CC(=O)N1CCCN1CCN(c2ccccc2Cl)CC1 | 49 | 63.1 | 135 | – |
| COc1ccccc1N1CCN(CCn2c(=O)[nH]c3c([nH]c4ccccc43)c2=O)CC1 | – | – | – | pKi ([1]; hek293): 9.57 |
| COc1ccccc1N1CCN(CCN2C(=O)CC(c3ccc(Cl)cc3)CC2=O)CC1 | 1700 | 692 | 112 | – |
| O=C1CC(c2ccccc2)CC(=O)N1CCN1CCN(c2ccccc2Cl)CC1 | 3240 | 631 | 2240 | – |
| O=C1CC(c2ccc(Cl)cc2)CC(=O)N1CCN1CCN(c2ccccc2Cl)CC1 | 6920 | 1510 | 10000 | – |
| COc1ccccc1N1CCN(CCCCN2C(=O)CC(c3ccc(Cl)cc3)CC2=O)CC1 | 67.6 | 72.4 | 245 | – |
| O=C1CC(c2ccccc2)CC(=O)N1CCCCN1CCN(c2ccccc2Cl)CC1 | 15.8 | 33.9 | 30.2 | – |
| COc1ccc(Cl)cc1N1CCN(CCCCN2C(=O)CC(c3ccccc3)CC2=O)CC1 | 36.3 | 38.9 | 107 | – |
| COc1ccccc1N1CCN(CCCN2C(=O)CC3(CCc4ccccc43)CC2=O)CC1 | 63.1 | 75.9 | 234 | – |
| COc1ccc(Cl)cc1N1CCN(CCCN2C(=O)CC(C)(c3ccccc3)CC2=O)CC1 | 34.7 | 97.7 | 195 | – |
| COc1ccccc1N1CCN(CCCCN2C(=O)CC3(CCc4ccccc43)CC2=O)CC1 | 9.77 | 16.2 | 72.4 | Ki [4]: 5.01 nM; Activity [5]: inactive; Activity [6]: inactive; Ki [7]: 20 nM; Activity [8]: inactive; Ki [9]: 10 nM |

Reference: ChEMBL document CHEMBL1795327, “Novel 4-phenylpiperidine-2,6-dione derivatives. Ligands for α₁-adrenoceptor subtypes” (Eur J Med Chem, 2011)
